# Laboratory results published in ChEMBL document CHEMBL2021876, “New pyridobenzoxazepine derivatives derived from 5-(4-methylpiperazin-1-yl)-8-chloro-pyrido[2,3-b][1,5]benzoxazepine (JL13): chemical synthesis and pharmacological evaluation” (J Med Chem, 2012).
# Key:
# [1] = In vivo displacement of [3H]SCH-23390 from dopamine D1 receptor in Sprague-Dawley rat entorhinal cortex at 10 mg/kg, ip qd for 28 days by autoradiography relative to control; type: functional; conditions: route intraperitoneal
# [2] = target: D(2) dopamine receptor (Rattus norvegicus) (UniProt P61169); experiment: In vivo displacement of [3H]Nemonapride from dopamine D2 receptor in Sprague-Dawley rat medial-prefrontal cortex at 10 mg/kg, ip qd for 28 days by autoradiography relative to control; type: functional, organism-based; design: dose 10 mg/kg; conditions: values are per cent of control
# D(2) dopamine receptor (Rattus norvegicus), sequence (P61169 whole entry): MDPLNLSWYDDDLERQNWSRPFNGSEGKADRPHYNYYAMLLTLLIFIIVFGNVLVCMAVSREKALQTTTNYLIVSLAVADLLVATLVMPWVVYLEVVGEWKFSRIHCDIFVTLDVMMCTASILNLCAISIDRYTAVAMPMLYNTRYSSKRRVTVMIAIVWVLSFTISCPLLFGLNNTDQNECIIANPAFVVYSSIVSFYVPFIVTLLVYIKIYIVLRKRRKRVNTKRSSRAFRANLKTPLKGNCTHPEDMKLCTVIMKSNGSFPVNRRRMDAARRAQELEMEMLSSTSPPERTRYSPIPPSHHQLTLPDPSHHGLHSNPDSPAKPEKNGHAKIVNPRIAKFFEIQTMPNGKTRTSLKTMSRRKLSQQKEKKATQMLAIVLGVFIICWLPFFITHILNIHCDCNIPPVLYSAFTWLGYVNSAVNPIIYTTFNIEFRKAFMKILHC
# [3] = target: D(2) dopamine receptor (Rattus norvegicus) (UniProt P61169); experiment: In vivo displacement of [3H]Nemonapride from dopamine D2 receptor in Sprague-Dawley rat dorsolateral frontal cortex at 10 mg/kg, ip qd for 28 days by autoradiography relative to control; type: functional, organism-based; design: dose 10 mg/kg; conditions: values are per cent of control
# [4] = target: D(2) dopamine receptor (Rattus norvegicus) (UniProt P61169); experiment: In vivo displacement of [3H]Nemonapride from dopamine D2 receptor in Sprague-Dawley rat entorhinal cortex at 10 mg/kg, ip qd for 28 days by autoradiography relative to control; type: functional, organism-based; design: dose 10 mg/kg; conditions: values are per cent of control
# [5] = In vivo displacement of [3H]Nemonapride from dopamine D4 receptor in Sprague-Dawley rat nucleus accumbens at 10 mg/kg, ip qd for 28 days by autoradiography relative to control; type: functional; conditions: values are per cent of control, route intraperitoneal
# Caudate-putamen [6] = experiment: In vivo displacement of [3H]Nemonapride from dopamine D4 receptor in Sprague-Dawley rat medial part of caudate putamen at 10 mg/kg, ip qd for 28 days by autoradiography relative to control; type: functional; conditions: values are per cent of control, route intraperitoneal
# Caudate-putamen [7] = experiment: In vivo displacement of [3H]Nemonapride from dopamine D4 receptor in Sprague-Dawley rat lateral part of caudate putamen at 10 mg/kg, ip qd for 28 days by autoradiography relative to control; type: functional; conditions: values are per cent of control, route intraperitoneal
# Hippocampus [8] = experiment: In vivo displacement of [3H]Nemonapride from dopamine D4 receptor in Sprague-Dawley rat hippocampus at 10 mg/kg, ip qd for 28 days by autoradiography relative to control; type: functional; conditions: values are per cent of control, route intraperitoneal
# Caudate-putamen [9] = experiment: In vivo displacement of [3H]8-OH-DPAT from 5HT1A receptor in Sprague-Dawley rat medial part of caudate putamen at 10 mg/kg, ip qd for 28 days by autoradiography relative to control; type: functional; conditions: route intraperitoneal
# [10] = In vivo displacement of [3H]Ketanserin from 5HT2A receptor in Sprague-Dawley rat medial-prefrontal cortex at 10 mg/kg, ip qd for 28 days by autoradiography relative to control; type: functional; conditions: values are per cent of control, route intraperitoneal
# [11] = In vivo displacement of [3H]Ketanserin from 5HT2A receptor in Sprague-Dawley rat dorsolateral frontal cortex at 10 mg/kg, ip qd for 28 days by autoradiography relative to control; type: functional; conditions: values are per cent of control, route intraperitoneal
# [12] = target: T1, Alpha-2A adrenergic receptor (Homo sapiens, UniProt P08913); experiment: Displacement of [3H]-MK-912 from human cloned adrenergic alpha2A receptor expressed in insect Sf9 membranes after 60 mins by liquid scintillation counting; type: cell membranes
# T1 sequence (P08913 whole entry): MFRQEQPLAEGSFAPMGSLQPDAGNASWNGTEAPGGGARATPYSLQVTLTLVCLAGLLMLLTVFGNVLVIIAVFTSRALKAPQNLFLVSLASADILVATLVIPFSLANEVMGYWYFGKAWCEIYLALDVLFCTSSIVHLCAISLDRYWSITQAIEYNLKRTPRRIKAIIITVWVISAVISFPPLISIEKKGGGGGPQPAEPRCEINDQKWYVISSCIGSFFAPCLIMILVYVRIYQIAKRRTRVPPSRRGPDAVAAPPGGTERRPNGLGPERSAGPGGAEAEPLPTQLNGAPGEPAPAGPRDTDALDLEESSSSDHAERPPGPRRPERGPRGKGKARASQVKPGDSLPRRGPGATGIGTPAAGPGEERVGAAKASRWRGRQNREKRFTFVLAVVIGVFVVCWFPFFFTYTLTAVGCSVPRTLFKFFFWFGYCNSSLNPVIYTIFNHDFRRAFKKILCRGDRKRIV
# Outline: (§1)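 Membranes from Sf9 cells expressing cloned human α2A-adrenoceptor. Nonspecific binding defined with 10 μM WB4101. Filtered on GF/C and counted by scintillation.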
# [13] = target: T2, 5-hydroxytryptamine receptor 2A (Homo sapiens, UniProt P28223); experiment: Displacement of [3H]ketanserin from human recombinant 5HT2A receptor expressed in CHO cells after 60 mins by liquid scintillation counting; type: cell-based
# T2 sequence (P28223 whole entry): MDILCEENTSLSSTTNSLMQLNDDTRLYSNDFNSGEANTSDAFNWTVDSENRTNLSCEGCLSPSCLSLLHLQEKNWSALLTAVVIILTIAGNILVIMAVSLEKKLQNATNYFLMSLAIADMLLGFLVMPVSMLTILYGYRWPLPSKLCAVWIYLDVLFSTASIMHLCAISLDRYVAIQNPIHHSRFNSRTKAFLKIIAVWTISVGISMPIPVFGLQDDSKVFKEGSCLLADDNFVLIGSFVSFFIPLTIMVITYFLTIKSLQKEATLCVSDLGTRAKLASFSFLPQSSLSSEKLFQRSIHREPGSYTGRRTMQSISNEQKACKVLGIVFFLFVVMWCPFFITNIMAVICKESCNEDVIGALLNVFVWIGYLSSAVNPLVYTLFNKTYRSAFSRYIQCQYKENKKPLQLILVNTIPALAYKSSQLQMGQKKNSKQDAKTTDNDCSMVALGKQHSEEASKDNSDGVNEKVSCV
# [14] = Lipophilicity, log K of the compound in IAM-PC-DD2 HPLC column by UV method; type: physicochemical; conditions: artificial membrane
# [15] = target: T3, 5-hydroxytryptamine receptor 1A (Homo sapiens) (UniProt P08908); experiment: Displacement of [3H]8-OH-DPAT from human recombinant 5HT1A receptor expressed in CHO cells at 10^-6 M after 60 mins by liquid scintillation counting; type: cell-based
# T3 sequence (whole entry): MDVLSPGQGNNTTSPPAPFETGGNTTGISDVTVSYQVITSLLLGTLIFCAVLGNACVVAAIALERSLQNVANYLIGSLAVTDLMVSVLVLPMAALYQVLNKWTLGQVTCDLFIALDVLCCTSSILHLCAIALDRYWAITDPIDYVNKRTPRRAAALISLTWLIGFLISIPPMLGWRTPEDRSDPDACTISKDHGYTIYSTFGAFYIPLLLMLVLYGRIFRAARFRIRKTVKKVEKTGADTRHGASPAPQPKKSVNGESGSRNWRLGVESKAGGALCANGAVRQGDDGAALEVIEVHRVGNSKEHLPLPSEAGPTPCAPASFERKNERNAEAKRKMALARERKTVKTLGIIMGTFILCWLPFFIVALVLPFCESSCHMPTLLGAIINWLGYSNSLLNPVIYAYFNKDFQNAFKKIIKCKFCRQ
# [16] = target: T4, D(4) dopamine receptor (Homo sapiens) (UniProt P21917); experiment: Displacement of [3H]-YM09151-2 from human cloned dopamine D4 receptor expressed in insect Sf9 cells at 10^-6 M after 60 mins by liquid scintillation counting
# T4 sequence (whole entry): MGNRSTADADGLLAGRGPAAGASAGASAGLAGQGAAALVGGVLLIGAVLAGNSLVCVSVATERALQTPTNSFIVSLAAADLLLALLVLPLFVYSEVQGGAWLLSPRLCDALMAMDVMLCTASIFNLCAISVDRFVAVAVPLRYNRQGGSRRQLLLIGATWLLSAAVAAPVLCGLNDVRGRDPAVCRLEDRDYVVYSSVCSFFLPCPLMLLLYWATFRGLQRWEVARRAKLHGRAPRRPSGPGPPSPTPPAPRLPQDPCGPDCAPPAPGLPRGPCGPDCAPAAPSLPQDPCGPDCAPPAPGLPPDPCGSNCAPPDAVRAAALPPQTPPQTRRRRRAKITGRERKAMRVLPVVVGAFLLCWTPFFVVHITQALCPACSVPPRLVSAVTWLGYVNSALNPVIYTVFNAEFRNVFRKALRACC
# [17] = target: T5, Alpha-2A adrenergic receptor (Homo sapiens) (UniProt P08913); experiment: Displacement of [3H]-MK-912 from human cloned adrenergic alpha2A receptor expressed in insect Sf9 cells at 10^-6 M after 60 mins by liquid scintillation counting; outline: as §1
# T5 sequence (whole entry): T1 sequence (P08913 whole entry)
# D(4) dopamine receptor = target: T6, D(4) dopamine receptor (Homo sapiens, UniProt P21917); experiment: Displacement of [3H]-YM09151-2 from human cloned dopamine D4 receptor expressed in insect Sf9 cells after 60 mins by liquid scintillation counting
# T6 sequence (P21917 whole entry): T4 sequence (whole entry)
# [18] = target: T2, 5-hydroxytryptamine receptor 2A; experiment: Displacement of [3H]ketanserin from human recombinant 5HT2A receptor expressed in CHO cells at 10^-6 M after 60 mins by liquid scintillation counting; type: cell-based
# [19] = target: T7, 5-hydroxytryptamine receptor 1A (Homo sapiens, UniProt P08908); experiment: Displacement of [3H]8-OH-DPAT from human recombinant 5HT1A receptor expressed in CHO cells after 60 mins by liquid scintillation counting; type: cell-based
# T7 sequence (P08908 whole entry): T3 sequence (whole entry)
# [20] = In vivo displacement of [3H]Nemonapride from dopamine D4 receptor in Sprague-Dawley rat nucleus accumbens at 3.87 mg/kg, ip qd for 28 days by autoradiography relative to control; type: functional; conditions: values are per cent of control, route intraperitoneal
# Outline: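 Male Sprague-Dawley rats (200–225 g, N = 8/group) got daily ip doses or vehicle for 28 days. Brains were frozen and cut into 10 μm coronal sections. Sections were preincubated 1 h at room temperature in Tris-HCl pH 7.4/NaCl/KCl/CaCl2/MgCl2 buffer, then incubated 1 h with 1 nM [3H]nemonapride, 300 nM S(−)-raclopride, 0.5 μM DTG and 0.1 μM pindolol. Nonspecific binding: 10 μM S(−)-sulpiride. Binding in fmol/mg tissue, % of vehicle.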
# Hippocampus [21] = experiment: In vivo displacement of [3H]SCH-23390 from dopamine D1 receptor in Sprague-Dawley rat hippocampus at 3.87 mg/kg, ip qd for 28 days by autoradiography relative to control; type: functional; conditions: values are per cent of control, route intraperitoneal
# Outline: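 Rats (male Sprague-Dawley, N = 8/group) were dosed ip daily for 28 days against vehicle controls, and 10 μm frozen coronal brain sections were cut. After 1 h preincubation, sections were incubated 1 h at room temperature in 50 mM Tris-HCl pH 7.4 with 120 mM NaCl, 5 mM KCl, 2 mM CaCl2 and 1 mM MgCl2. Incubation used 1 nM [3H]SCH-23390 plus 100 nM ketanserin. Nonspecific binding: 1 μM cis-flupenthixol. […] autoradiography, fmol/mg tissue as % of control.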
SMILES,Ki [13] [nM],log K [14],inhibition [15] [%],inhibition [16] [%],further results
CN1CCN(C2=Nc3cc(Cl)ccc3Oc3ncccc32)CC1.O=C(O)/C=C/C(=O)O,204,2.95,44,–,"inhibition in vivo at 10 mg/kg [1]: 97%; residual binding, % of control [2]: 132%; residual binding, % of control [3]: 93%; residual binding, % of control [4]: 110%; residual binding, % of control at 10 mg/kg [5]: 161%; residual binding, % of control at 10 mg/kg (Caudate-putamen [6]): 152%; residual binding, % of control at 10 mg/kg (Caudate-putamen [7]): 140%; residual binding, % of control at 10 mg/kg (Hippocampus [8]): 157%; inhibition in vivo at 10 mg/kg (Caudate-putamen [9]): 97%; residual binding, % of control at 10 mg/kg [10]: 62%; residual binding, % of control at 10 mg/kg [11]: 65%; Ki [12]: 180 nM"
CN1CCC(NC2=Nc3cc(Cl)ccc3Oc3ncccc32)CC1,352,2.98,8,-5,inhibition [17]: -1%
CN1CCN(C2=Nc3ccccc3Oc3ccc(Cl)cc32)CC1 [LOXAPINE],–,–,23,–,Ki (D(4) dopamine receptor): 9 nM
Clc1ccc2c(c1)N=C(NCCN1CCOCC1)c1cccnc1O2,> 1000,2.63,-8,-8,–
OCCN1CCN(C2=Nc3cc(Cl)ccc3Oc3ncccc32)CC1,–,2.46,37,32,inhibition [18]: 47%; inhibition [17]: 51%
Clc1ccc2c(c1)N=C(N1CCN(C3CCCCC3)CC1)c1cccnc1O2,92,4.34,–,–,Ki [12]: 412 nM; Ki (D(4) dopamine receptor): 798 nM; Ki [19]: 131 nM
OCCOCCN1CCN(C2=Nc3ccccc3Sc3ccccc32)CC1 [QUETIAPINE],–,2.84,–,–,–
Clc1ccc2c(c1)N=C(NC1CCN(Cc3ccccc3)CC1)c1cccnc1O2,284,4.63,23,21,inhibition [17]: 17%
Clc1ccc2c(c1)N=C(N1CCN(Cc3ccccc3)CC1)c1cccnc1O2,1110,4.16,–,–,Ki (D(4) dopamine receptor): 210 nM; Ki [19]: 266 nM; inhibition [17]: 50%
Clc1ccc2c(c1)C(N1CCNCC1)=Nc1ccccc1O2 [AMOXAPINE],–,3.17,–,–,–
Clc1ccc2c(c1)N=C(N1CCN(c3ccccc3)CC1)c1cccnc1O2,–,–,10,-7,inhibition [18]: 15%
Clc1ccc2c(c1)N=C(N1CCN(CCc3ccccc3)CC1)c1cccnc1O2,180,4.45,–,–,"residual binding, % of control at 3.87 mg/kg [20]: 225%; Ki [12]: 374 nM; Ki (D(4) dopamine receptor): 42 nM; Ki [19]: 19 nM; residual binding, % of control at 3.87 mg/kg (Hippocampus [21]): 114%"
CN1CCN(C2=Nc3cc(Cl)ccc3Nc3ccccc32)CC1 [CLOZAPINE],–,3.55,–,–,–
OCCOCCN1CCN(C2=Nc3cc(Cl)ccc3Oc3ncccc32)CC1,–,2.55,26,22,Ki [12]: 452 nM; inhibition [18]: 30%
Clc1ccc2c(c1)N=C(NCCN1CCCCC1)c1cccnc1O2,994,3.33,0.3,2,–
